In ChEMBL document CHEMBL1150415 (J Med Chem, 2008):
Activity calls are given as the source filed them. The calls are words filed in the database; no cut-off is given here.

How the values were obtained:
[1] = Inhibition of cytosolic phospholipase A2alpha by GLU micelle assay
In short: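 Micellar assay with 7-hydroxycoumarinyl-γ-linolenate (GLU) substrate, presenting inhibitor and substrate to the enzyme in high-lipid micelles. Each run gives the mean of duplicate assays, and values come from at least two runs.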

Blood = assay: Inhibition of TXB2 production in Sprague-Dawley rat whole blood; assay type: functional, tissue-based
In short: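 Rat whole blood stimulated with calcium ionophore A23187 at 5 µM, with thromboxane B2 measured. Each run gives the mean of triplicate assays, and values come from at least two runs.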

[2] = Plasma clearance in Sprague-Dawley rat at 2 mg/kg, iv; assay type: ADME, organism-based; set-up: dose 2 mg/kg, route intravenous
Rattus norvegicus [3] = assay: Reduction in synovitis damage in Freund's adjuvant-induced arthritis Lewis rat model at 5 mg/kg, po for 11 days; assay type: functional, organism-based; set-up: dose 5 mg/kg
In short: (§1)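 Arthritis was induced in Lewis rats by intradermal complete Freund's adjuvant at the base of the tail. Oral treatment began on day 8, when mean clinical joint scores were 12, and continued for 11 days. Tarsal joints were taken at necropsy and lesions were scored histologically in blinded fashion.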

Rattus norvegicus [4] = assay: Reduction in cartilage damage in Freund's adjuvant-induced arthritis Lewis rat model at 5 mg/kg, po for 11 days; assay type: functional, organism-based; set-up: dose 5 mg/kg; in short: as §1
Rattus norvegicus [5] = assay: Inhibition of PGE2 production in carrageenan-stimulated rat air pouch model at 2 mg/kg, ip after 6 hrs; assay type: functional; details: route intraperitoneal
In short: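 Rats given an intraperitoneal dose. Carrageenan was injected into a preformed air pouch, contents were collected 6 h later, and PGE2 was quantified.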

Rattus norvegicus [6] = assay: Inhibition of carrageenan-induced paw edema in Sprague-Dawley rat administered 2 hrs before carrageenan challenge at 25 mg/kg, po; assay type: functional
MC9 [7] = assay: Inhibition of PGF2alpha production in mouse MC9 cells; assay type: functional, cell-based
MC9 [8] = assay: Inhibition of PGF2apha production in arachidonic acid-stimulated mouse MC9 cells; assay type: functional, cell-based
[9] = Plasma concentration in adjuvant-induced arthritis Lewis rat model at 5 mg/kg, po after 4 hrs; assay type: ADME, organism-based; set-up: dose 5 mg/kg, route oral
[10] = Plasma concentration in adjuvant-induced arthritis Lewis rat model at 5 mg/kg, po after 16 hrs; assay type: ADME, organism-based; set-up: dose 5 mg/kg, route oral
Rattus norvegicus [11] = assay: Inhibition of carrageenan-induced paw edema in Sprague-Dawley rat administered 2 hrs before carrageenan challenge at 10 mg/kg, po; details: read-out: INH
MC9 [12] = assay: Inhibition of leukotrienes production in mouse MC9 cells; assay type: functional, cell-based
In short: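 Murine MC-9 mast cells stimulated through the IgE receptor to release arachidonic acid. Leukotriene production (5-LO pathway) was quantified.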

MC9 [13] = assay: Inhibition of LTB4 production in mouse MC9 cells; assay type: functional, cell-based

IC50 [1] [nM]	IC50 (Blood) [nM]	Structure (SMILES)	further results
4	70	Cc1cccc(C)c1CS(=O)(=O)NCCc1c(CCS(=O)(=O)c2ccc(C(=O)O)cc2)c2cc(Cl)ccc2n1C(c1ccccc1)c1ccccc1	clearance [2]: 25 mL/min/kg
180	80	O=C(O)c1ccc(OCCc2c(CCNS(=O)(=O)Cc3c(F)cccc3F)n(C(c3ccccc3)c3ccccc3)c3ccc(Cl)cc23)cc1	clearance [2]: 32 mL/min/kg
		Cc1ccc(-c2cc(C(F)(F)F)nn2-c2ccc(S(N)(=O)=O)cc2)cc1 [CELECOXIB]	Activity (Rattus norvegicus [3]): Active; Activity (Rattus norvegicus [4]): Active; inhibition in vivo at 2 mg/kg (Rattus norvegicus [5]): 90%; inhibition in vivo at 25 mg/kg (Rattus norvegicus [6]): 37%; IC50 (MC9 [7]): 400 nM; IC50 (MC9 [8]): 300 nM; concentration at 4 h [9]: 1130 ng/mL; concentration at 16 h [10]: 129 ng/mL
20	80	O=C(O)c1ccc(S(=O)(=O)CCc2c(CCNS(=O)(=O)Cc3ccccc3)n(C(c3ccccc3)c3ccccc3)c3ccc(Cl)cc23)cc1	clearance [2]: 54 mL/min/kg
60	360	O=C(O)c1ccc(CCCc2c(CCNS(=O)(=O)Cc3c(F)cccc3F)n(C(c3ccccc3)c3ccccc3)c3ccc(Cl)cc23)cc1	
50	50	O=C(O)c1ccc(OCCc2c(CCNS(=O)(=O)Cc3ccccc3Cl)n(C(c3ccccc3)c3ccccc3)c3ccc(Cl)cc23)cc1	
680	400	O=C(O)c1ccc(NCCc2c(CCNS(=O)(=O)Cc3ccccc3)n(C(c3ccccc3)c3ccccc3)c3ccc(Cl)cc23)cc1	
400	350	O=C(O)c1ccc(OCCc2c(CCNS(=O)(=O)Cc3ccccn3)n(C(c3ccccc3)c3ccccc3)c3ccc(Cl)cc23)cc1	
10	20	O=C(O)CCc1ccc(S(=O)(=O)CCc2c(CCNS(=O)(=O)Cc3ccccc3Cl)n(C(c3ccccc3)c3ccccc3)c3ccc(Cl)cc23)cc1	clearance [2]: 63 mL/min/kg
110	70	O=C(O)c1ccc(OCCc2c(CCNS(=O)(=O)Cc3cccc([N+](=O)[O-])c3)n(C(c3ccccc3)c3ccccc3)c3ccc(Cl)cc23)cc1	
30	30	Cc1cccc(C)c1CS(=O)(=O)NCCc1c(CCOc2ccc(C(=O)O)cc2)c2cc(Cl)ccc2n1C(c1ccccc1)c1ccccc1	clearance [2]: 13 mL/min/kg
60	30	Cc1ccccc1CS(=O)(=O)NCCc1c(CCOc2ccc(C(=O)O)cc2)c2cc(Cl)ccc2n1C(c1ccccc1)c1ccccc1	
70	20	O=C(O)CCc1ccc(S(=O)(=O)CCc2c(CCNS(=O)(=O)Cc3c(F)cccc3F)n(C(c3ccccc3)c3ccccc3)c3ccc(Cl)cc23)cc1	
30	20	O=C(O)CCc1ccc(S(=O)(=O)CCc2c(CCNS(=O)(=O)Cc3ccccc3)n(C(c3ccccc3)c3ccccc3)c3ccc(Cl)cc23)cc1	clearance [2]: 150 mL/min/kg
> 20000		O=C(O)Cc1nc(CCCc2c(CCNS(=O)(=O)Cc3ccccc3)n(C(c3ccccc3)c3ccccc3)c3ccc(Cl)cc23)no1	
		COc1ccc2cc([C@H](C)C(=O)O)ccc2c1 [NAPROXEN]	inhibition in vivo at 10 mg/kg (Rattus norvegicus [11]): 50%; IC50 (MC9 [7]): 200 nM; IC50 (MC9 [8]): 330 nM
20	30	O=C(O)c1ccc(CCCc2c(CCNS(=O)(=O)Cc3ccccc3Cl)n(C(c3ccccc3)c3ccccc3)c3ccc(Cl)cc23)cc1	clearance [2]: 7 mL/min/kg
160	90	O=C(O)c1ccc(OCCc2c(CCNS(=O)(=O)Cc3ccc([N+](=O)[O-])cc3)n(C(c3ccccc3)c3ccccc3)c3ccc(Cl)cc23)cc1	
30	20	Cc1ccccc1CS(=O)(=O)NCCc1c(CCCc2ccc(C(=O)O)cc2)c2cc(Cl)ccc2n1C(c1ccccc1)c1ccccc1	clearance [2]: 6 mL/min/kg

IC50 [1] [nM]	IC50 (Blood) [nM]	Structure (SMILES)	further results
		CC(c1cc2ccccc2s1)N(O)C(N)=O (configuration not stated) [ZILEUTON]	Activity (MC9 [12]): Active; IC50 (MC9 [13]): 550 nM
10	60	O=C(O)c1ccc(S(=O)(=O)CCc2c(CCNS(=O)(=O)Cc3ccccc3Cl)n(C(c3ccccc3)c3ccccc3)c3ccc(Cl)cc23)cc1	
40	40	O=C(O)CCc1ccc(S(=O)(=O)CCc2c(CCNS(=O)(=O)Cc3ccc(Cl)c(Cl)c3)n(C(c3ccccc3)c3ccccc3)c3ccc(Cl)cc23)cc1	clearance [2]: 10 mL/min/kg
7000	> 10000	O=C(O)COc1ccc(Cc2c(CCNS(=O)(=O)Cc3ccccc3)n(C(c3ccccc3)c3ccccc3)c3ccc(Cl)cc23)cc1	
180	340	O=C(O)c1ccc(OCCc2c(CCNS(=O)(=O)Cc3ccncc3)n(C(c3ccccc3)c3ccccc3)c3ccc(Cl)cc23)cc1	
20	150	O=C(O)c1ccc(S(=O)(=O)CCc2c(CCNS(=O)(=O)Cc3c(F)cccc3F)n(C(c3ccccc3)c3ccccc3)c3ccc(Cl)cc23)cc1	clearance [2]: 186 mL/min/kg
110		O=C(O)c1ccc(OCCc2c(CCNS(=O)(=O)Cc3ccccc3)n(C(c3ccccc3)c3ccccc3)c3ccc(Cl)cc23)cc1	
70	70	O=C(O)c1ccc(CCCc2c(CCNS(=O)(=O)Cc3ccccc3)n(C(c3ccccc3)c3ccccc3)c3ccc(Cl)cc23)cc1	
2000	900	O=C(O)CCc1ccc(Cc2c(CCNS(=O)(=O)Cc3ccccc3)n(C(c3ccccc3)c3ccccc3)c3ccc(Cl)cc23)cc1	
300	160	N#Cc1cccc(CS(=O)(=O)NCCc2c(CCOc3ccc(C(=O)O)cc3)c3cc(Cl)ccc3n2C(c2ccccc2)c2ccccc2)c1	
20	150	O=C(O)c1ccc(S(=O)(=O)CCc2c(CCNS(=O)(=O)Cc3ccc(Cl)c(Cl)c3)n(C(c3ccccc3)c3ccccc3)c3ccc(Cl)cc23)cc1	clearance [2]: 19 mL/min/kg
220	360	O=C(O)c1ccc(OCCc2c(CCNS(=O)(=O)Cc3cccnc3)n(C(c3ccccc3)c3ccccc3)c3ccc(Cl)cc23)cc1	
85	30	O=C(O)c1ccc(OCCc2c(CCNS(=O)(=O)Cc3ccccc3[N+](=O)[O-])n(C(c3ccccc3)c3ccccc3)c3ccc(Cl)cc23)cc1	
33000	> 10000	O=C(O)c1ccc(Cc2c(CCNS(=O)(=O)Cc3ccccc3)n(C(c3ccccc3)c3ccccc3)c3ccc(Cl)cc23)cc1	
4300	1800	CN(CCc1c(CCNS(=O)(=O)Cc2ccccc2)n(C(c2ccccc2)c2ccccc2)c2ccc(Cl)cc12)c1ccc(C(=O)O)cc1	
230	140	O=C(O)c1ccc(OCCc2c(CCNS(=O)(=O)Cc3ccc4ccccc4c3)n(C(c3ccccc3)c3ccccc3)c3ccc(Cl)cc23)cc1	
190	70	O=C(O)CCc1ccc(OCCc2c(CCNS(=O)(=O)Cc3ccccc3)n(C(c3ccccc3)c3ccccc3)c3ccc(Cl)cc23)cc1	
260	150	N#Cc1ccc(CS(=O)(=O)NCCc2c(CCOc3ccc(C(=O)O)cc3)c3cc(Cl)ccc3n2C(c2ccccc2)c2ccccc2)cc1	
60	70	N#Cc1ccccc1CS(=O)(=O)NCCc1c(CCOc2ccc(C(=O)O)cc2)c2cc(Cl)ccc2n1C(c1ccccc1)c1ccccc1	
